Measurements from ChEMBL document CHEMBL4699658, “EST64454: a Highly Soluble σ Receptor Antagonist Clinical Candidate for Pain Management” (J Med Chem, 2020).
In brackets after ≈: the same amount, converted by molar mass.

Key:
[1] = Displacement of [3H]-DTG from sigma2 receptor in guinea pig brain membranes incubated for 120 mins by liquid scintillation counting method; assay type: cell membranes, Cavia porcellus, Cell membrane
Procedure, shortened: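 Guinea pig brain membranes (200 μg) incubated with 10 nM [³H]-DTG in 50 mM Tris-HCl pH 8, σ1R masked with 400 nM (+)-SKF10047, at 25 °C for 120 min. Nonspecific binding defined by 10 μM haloperidol. Filtration, three washes with ice-cold 50 mM Tris-HCl pH 7.4, scintillation counting. Ki given as mean of two determinations.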

[2] = target: T1, Sigma non-opioid intracellular receptor 1 (Homo sapiens, UniProt Q99720); experiment: Displacement of [3H]-(+)-pentazocine from human sigma1 receptor expressed in HEK293 cell membranes incubated for 120 mins by liquid scintillation counting method; set-up: species or system Cell membrane
T1 sequence (Q99720 whole entry): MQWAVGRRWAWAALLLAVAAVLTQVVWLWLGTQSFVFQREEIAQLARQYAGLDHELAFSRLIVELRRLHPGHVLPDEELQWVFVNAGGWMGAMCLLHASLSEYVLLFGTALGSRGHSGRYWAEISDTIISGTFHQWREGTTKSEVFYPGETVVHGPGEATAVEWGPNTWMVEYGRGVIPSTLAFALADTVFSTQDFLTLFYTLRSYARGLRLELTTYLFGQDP

[3] = target: Voltage-gated inwardly rectifying potassium channel KCNH2 (Homo sapiens, UniProt Q12809); experiment: Inhibition of human ERG expressed in CHO cells by patch clamp assay; assay type: cell-based
Sequence of Voltage-gated inwardly rectifying potassium channel KCNH2 (Q12809 whole entry): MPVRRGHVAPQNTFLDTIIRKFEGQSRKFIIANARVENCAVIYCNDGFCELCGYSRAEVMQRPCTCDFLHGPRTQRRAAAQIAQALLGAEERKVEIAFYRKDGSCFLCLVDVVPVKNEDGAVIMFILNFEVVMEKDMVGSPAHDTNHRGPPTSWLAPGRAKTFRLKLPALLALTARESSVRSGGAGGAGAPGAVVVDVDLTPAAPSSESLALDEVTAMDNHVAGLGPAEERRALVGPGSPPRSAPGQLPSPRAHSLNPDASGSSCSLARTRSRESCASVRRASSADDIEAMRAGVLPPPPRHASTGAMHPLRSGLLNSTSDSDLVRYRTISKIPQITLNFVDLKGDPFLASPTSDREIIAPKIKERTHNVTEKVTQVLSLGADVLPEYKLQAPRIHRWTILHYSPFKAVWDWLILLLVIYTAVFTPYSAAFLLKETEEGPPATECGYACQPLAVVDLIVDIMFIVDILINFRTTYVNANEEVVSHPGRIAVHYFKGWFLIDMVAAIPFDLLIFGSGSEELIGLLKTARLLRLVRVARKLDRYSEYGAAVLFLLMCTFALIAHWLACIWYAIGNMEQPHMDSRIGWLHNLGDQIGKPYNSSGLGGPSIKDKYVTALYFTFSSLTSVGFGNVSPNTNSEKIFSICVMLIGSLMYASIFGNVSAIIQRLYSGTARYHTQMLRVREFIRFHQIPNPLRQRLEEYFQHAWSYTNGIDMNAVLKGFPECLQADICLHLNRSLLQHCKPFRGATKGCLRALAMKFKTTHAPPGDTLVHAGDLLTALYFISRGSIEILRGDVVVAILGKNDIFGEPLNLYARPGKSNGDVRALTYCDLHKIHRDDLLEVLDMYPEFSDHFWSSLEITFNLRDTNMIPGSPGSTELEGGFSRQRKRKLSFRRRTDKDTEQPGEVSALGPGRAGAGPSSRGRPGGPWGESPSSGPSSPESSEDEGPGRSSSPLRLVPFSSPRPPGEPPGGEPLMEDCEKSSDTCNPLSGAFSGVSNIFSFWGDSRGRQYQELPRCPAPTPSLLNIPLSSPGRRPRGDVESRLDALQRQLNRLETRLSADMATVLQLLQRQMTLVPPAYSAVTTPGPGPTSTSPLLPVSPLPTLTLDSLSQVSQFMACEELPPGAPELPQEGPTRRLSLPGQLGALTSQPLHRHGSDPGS

Cavia porcellus = organism: Cavia porcellus; experiment: Displacement of [3H]-DTG from sigma2 receptor in guinea pig brain membranes at 1 uM incubated for 120 mins by liquid scintillation counting method relative to control; conditions: Cell membrane
[4] = Clearance in Wistar rat at 10 mg/kg, po by HPLC-MS/MS analysis relative to liver blood flow; assay type: ADME, organism-based; conditions: in vivo
[5] = Clearance in CD1 mouse at 10 mg/kg, po by HPLC-MS/MS analysis relative to liver blood flow; assay type: ADME, organism-based; conditions: in vivo
[6] = Oral bioavailability in CD1 mouse at 10 mg/kg by HPLC-MS/MS analysis; assay type: ADME, organism-based; conditions: in vivo
Procedure, shortened: (§1)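 Male CD1 mice (25−30 g), groups of 16, given 10 mg/kg orally in 0.5% hydroxypropyl methylcellulose or 1 mg/kg iv in saline. Blood drawn at several times (saphenous vein or intracardiac puncture) into heparinized tubes. Plasma spun at 4 °C, stored at −80 °C, protein-precipitated and assayed by HPLC-MS/MS. Parameters from noncompartmental analysis of concentration−time curves; clearance expressed as % liver blood flow.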

[7] = Oral bioavailability in Wistar rat at 10 mg/kg by HPLC-MS/MS analysis; assay type: ADME, organism-based; conditions: in vivo
Procedure, shortened: (§2)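 Male Wistar rats (250−300 g), groups of two, dosed orally at 10 mg/kg in 0.5% hydroxypropyl methylcellulose or iv at 1 mg/kg in saline. Serial blood into heparinized tubes (saphenous vein or cardiac puncture). Plasma kept at −80 °C and measured by HPLC-MS/MS after protein precipitation. Noncompartmental analysis gave parameters; clearance given as % liver blood flow.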

[8] = Aqueous solubility of compound; assay type: physicochemical
[9] = AUC (0 to infinity) in Wistar rat at 10 mg/kg, po by HPLC-MS/MS analysis; assay type: ADME, organism-based; set-up: route oral, time infinity, dose 10 mg/kg; conditions: in vivo; procedure, shortened: as §2
[10] = Volume of distribution at steady state in CD1 mouse at 10 mg/kg, po by HPLC-MS/MS analysis; assay type: ADME, organism-based; conditions: in vivo; procedure, shortened: as §1
[11] = AUC (0 to infinity) in CD1 mouse at 10 mg/kg, po by HPLC-MS/MS analysis; assay type: ADME, organism-based; set-up: time infinity, route oral, dose 10 mg/kg; conditions: in vivo; procedure, shortened: as §1
[12] = Elimination half life in Wistar rat at 10 mg/kg, po by HPLC-MS/MS analysis; assay type: ADME, organism-based; conditions: in vivo, read-out: beta t1/2 (converted); procedure, shortened: as §2
[13] = Thermodynamic solubility in pH 2 buffer; assay type: physicochemical; conditions: read-out: Therm_solubility
[14] = Thermodynamic solubility in pH 7.4 buffer; assay type: physicochemical; conditions: read-out: Therm_solubility
Mus musculus [15] = experiment: Analgesic activity in orally dosed mouse model of […]-induced mechanical hypersensitivity-induced pain assessed as reduction in mechanical hypersensitivity at 80 mg/kg, po; assay type: functional; set-up: scale not given: the % may be the effect or the level left
[16] = Cmax in Wistar rat at 10 mg/kg, po by HPLC-MS/MS analysis; assay type: ADME, organism-based; set-up: route oral, dose 10 mg/kg; conditions: in vivo; procedure, shortened: as §2
[17] = Cmax in CD1 mouse at 10 mg/kg, po by HPLC-MS/MS analysis; assay type: ADME, organism-based; set-up: route oral, dose 10 mg/kg; conditions: in vivo; procedure, shortened: as §1
[18] = Elimination half life in CD1 mouse at 10 mg/kg, po by HPLC-MS/MS analysis; assay type: ADME, organism-based; conditions: in vivo, read-out: beta t1/2 (converted); procedure, shortened: as §1
[19] = Volume of distribution at steady state in Wistar rat at 10 mg/kg, po by HPLC-MS/MS analysis; assay type: ADME, organism-based; conditions: in vivo; procedure, shortened: as §2
[20] = Genotoxicity in Salmonella typhimurium by Ames test; assay type: toxicity; conditions: salmonella enterica subsp. enterica serovar typhimurium
[21] = Lipophilicity, logP of compound; assay type: physicochemical; conditions: octanol/water
Procedure, shortened: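 Log P determined by a pHmetric technique on a GlpKa or Sirius-T3 instrument.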

HepG2 = experiment: Toxicity in human HepG2 cells assessed as reduction in cell viability up to 100 uM by MTT assay; assay type: cell-based
Procedure, shortened: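 HepG2 cells exposed to compound at up to 100 μM; viability read by MTT assay.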

[22] = target: T1, Sigma non-opioid intracellular receptor 1; experiment: Antagonist activity at human sigma1 receptor expressed in HEK293 cell membranes assessed as ratio of Ki without phenytoin/Ki with phenytoin by [3H]-(+)-pentazocine displacement assay; conditions: Cell membrane, filed as antagonist
[23] = Permeability in human Caco-2 cells; assay type: ADME, cell-based; conditions: read-out: permeability
[24] = Induction of CYP450 expression in human HepaRG cells at 50 uM; assay type: ADME, cell-based
Procedure, shortened: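 HepaRG cells exposed to compound at concentrations up to 50 μM; CYP induction assessed.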

Mus musculus [25] = experiment: Analgesic activity in orally dosed mouse model of intraplantar capsaicin-induced mechanical hypersensitivity-induced pain assessed as reduction in mechanical hypersensitivity; assay type: functional; conditions: po

Compound: Cc1cc(CCCCN2CCOCC2)nn1-c1ccc(Cl)c(Cl)c1
- Ki [1]: 116 nM
- Ki [2]: 9 nM

Compound: CC(=O)N1CCN(CCOCc2cc(C)n(-c3ccc(F)c(F)c3)n2)CC1
- IC50 [3]: > 10 µM
- Ki [1]: > 10000 nM
- Ki [2]: 58 nM

Compound: Cc1cc(COCCN2CCCCC2)nn1-c1ccc(Cl)c(Cl)c1
- Ki [1]: 28 nM
- Ki [2]: 2 nM

Compound: CC(=O)N1CCN(CCOCc2cc(C)n(-c3ccc(Cl)c(Cl)c3)n2)CC1
- IC50 [3]: > 10 µM
- Ki [1]: > 1000 nM
- Ki [2]: 15 nM
- inhibition (Cavia porcellus): < 50%

Compound: Cc1cc(COCCN2CCOCC2)nn1C1CCCC1
- Ki [1]: > 10000 nM
- Ki [2]: 240 nM

Compound: O=C(CCCN1CCC(O)(c2ccc(Cl)cc2)CC1)c1ccc(F)cc1 [HALOPERIDOL]
- Ki [1]: 22 nM

Compound: Cc1cc(OCCN2CCOCC2)nn1-c1ccc2ccccc2c1
- CL [4]: 109%
- CL [5]: 65%
- bioavailability [6]: 34%
- bioavailability [7]: 15%
- solubility [8]: 200 µg/mL (≈ 593 µM)
- AUC(0-inf) [9]: 428 ng·h/mL
- Vdss [10]: 2.2 L/kg
- AUC(0-inf) [11]: 958 ng·h/mL
- half-life [12]: 72 min
- Ki [1]: > 1000 nM
- solubility thermodynamic [13]: 230 µg/mL (≈ 682 µM)
- solubility thermodynamic [14]: 230 µg/mL (≈ 682 µM)
- Activity (Mus musculus [15]): 54%
- inhibition (Cavia porcellus): < 50%
- Cmax [16]: 301 ng/mL
- Cmax [17]: 622 ng/mL
- half-life [18]: 42 min
- Vdss [19]: 2.9 L/kg

Compound: Cc1cc(CCCN2CCOCC2)nn1-c1ccc(Cl)c(Cl)c1
- Ki [1]: 232 nM
- Ki [2]: 5 nM

Compound: Cc1ccccc1NC(=N)Nc1ccccc1C [DITOLYLGUANIDINE]
- Ki [1]: 23 nM

Compound: Cc1cc(COCCN2CCOCC2)nn1-c1ccc2ccccc2c1
- Ki [1]: > 1000 nM
- Ki [2]: 209 nM
- inhibition (Cavia porcellus): < 50%

Compound: Cc1cc(COCCN2CCOCC2)nn1-c1ccc(Cl)c(Cl)c1
- Ki [1]: 399 nM
- Ki [2]: 14 nM

Compound: Cc1cc(COCCN2C[C@@H](C)O[C@@H](C)C2)nn1-c1ccc(Cl)c(Cl)c1
- Ki [1]: 180 nM
- Ki [2]: 3 nM

Compound: Cc1cc(COCCN2CCNCC2)nn1-c1ccc(Cl)c(Cl)c1
- Ki [2]: 278 nM

Compound: CC(=O)N1CCN(CCCOCc2cc(C)n(-c3ccc(Cl)c(Cl)c3)n2)CC1
- IC50 [3]: 4.08 µM
- Ki [1]: > 1000 nM
- Ki [2]: 9 nM
- inhibition (Cavia porcellus): < 50%

Compound: CC(C)=CCN1CC[C@]2(C)c3cc(O)ccc3C[C@H]1[C@H]2C [(+)-PENTAZOCINE]
- Ki [1]: 719 nM

Compound: Cc1cc(COCCN2CCCC2)nn1-c1ccc(Cl)c(Cl)c1
- IC50 [3]: 5.12 µM
- Ki [1]: 27 nM
- Ki [2]: 6 nM

Compound: Clc1ccc(-n2ccc(COCCN3CCOCC3)n2)cc1Cl
- Ki [1]: 137 nM
- Ki [2]: 2 nM

Compound: CC(=O)N1CCN(CCOCc2ccn(-c3ccc(F)c(F)c3)n2)CC1.Cl
- CL [4]: 70%
- CL [5]: 89%
- bioavailability [6]: 69%
- Activity [20]: Non-Toxic
- bioavailability [7]: 60%
- AUC(0-inf) [9]: 2640 ng·h/mL
- logP [21]: 1.7
- Vdss [10]: 4.4 L/kg
- AUC(0-inf) [11]: 1430 ng·h/mL
- half-life [12]: < 60 min
- IC50 [3]: > 10 µM
- Ki [1]: > 10000 nM
- Activity (Mus musculus [15]): 95%
- Activity (HepG2): Non-Toxic
- Ki [2]: 22 nM
- Ratio Ki [22]: 0.9
- Cmax [16]: 1180 ng/mL
- Papp [23]: 51.5 ×10⁻⁶ cm/s
- Cmax [17]: 771 ng/mL
- Activity [24]: Non-Toxic
- half-life [18]: 204 min
- ED50 (Mus musculus [25]): 33 mg/kg
- Vdss [19]: 1.2 L/kg
